Laboratory results as given in ChEMBL document CHEMBL1157812, “Mechanism-based inhibitors of the aspartyl protease plasmepsin II as potential antimalarial agents” (J Med Chem, 2010).
The source made the active and inactive calls. The calls are words filed in the database; no cut-off is given here.

How the values were obtained:
[1] = test system: Plasmodium falciparum; test: Antiplasmodial activity against Plasmodium falciparum 3D7 trophozoites infected in human erythrocytes assessed as [3H]hypoxanthine incorporation into nucleic acid after 30 hrs by beta-scintillation counting; type: functional, organism-based
[2] = Selectivity ratio of Ki for human cathepsin D to Ki for Plasmodium falciparum recombinant plasmepsin-2
[3] = test system: Plasmodium falciparum; test: Antiplasmodial activity against Plasmodium falciparum assessed as inhibition of parasite growth at 20 uM; type: functional
[4] = target: T1, Plasmepsin II (Plasmodium falciparum, UniProt P46925); test: Inhibition of Plasmodium falciparum plasmepsin-2
T1 sequence (P46925 whole entry): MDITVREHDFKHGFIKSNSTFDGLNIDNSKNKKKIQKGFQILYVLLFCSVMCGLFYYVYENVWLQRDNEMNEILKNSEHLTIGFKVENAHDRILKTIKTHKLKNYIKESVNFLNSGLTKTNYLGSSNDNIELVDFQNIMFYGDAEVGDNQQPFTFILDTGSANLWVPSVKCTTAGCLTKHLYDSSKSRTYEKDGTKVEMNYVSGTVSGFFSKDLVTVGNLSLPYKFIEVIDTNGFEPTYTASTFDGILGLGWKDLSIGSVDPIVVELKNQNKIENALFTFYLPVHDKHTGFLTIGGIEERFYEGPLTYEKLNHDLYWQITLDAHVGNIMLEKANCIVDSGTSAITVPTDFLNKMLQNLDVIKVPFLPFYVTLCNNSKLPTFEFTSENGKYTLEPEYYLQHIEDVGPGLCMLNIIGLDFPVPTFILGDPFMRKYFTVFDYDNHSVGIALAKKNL

[5] = Selectivity ratio of Ki for human cathepsin D to Ki for Plasmodium falciparum plasmepsin-2
[6] = target: Cathepsin D (Homo sapiens, UniProt P07339); test: Inhibition of human cathepsin D after 30 mins by FRET assay
Cathepsin D, sequence (P07339 65-162 limits assumed): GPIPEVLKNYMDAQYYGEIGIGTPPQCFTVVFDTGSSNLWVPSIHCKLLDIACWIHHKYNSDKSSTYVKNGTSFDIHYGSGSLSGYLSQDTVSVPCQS
Cathepsin D, sequence (P07339 169-412 limits assumed): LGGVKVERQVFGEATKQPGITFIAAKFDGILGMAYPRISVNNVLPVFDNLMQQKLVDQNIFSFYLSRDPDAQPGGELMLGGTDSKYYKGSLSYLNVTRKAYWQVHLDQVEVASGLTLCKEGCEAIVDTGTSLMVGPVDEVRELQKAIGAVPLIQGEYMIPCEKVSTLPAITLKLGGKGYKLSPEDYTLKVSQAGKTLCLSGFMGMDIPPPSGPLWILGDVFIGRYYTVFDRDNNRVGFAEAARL

[7] = target: Plasmepsin II (Plasmodium falciparum) (UniProt P46925); test: Irreversible inhibition of Plasmodium falciparum plasmepsin-2 expressed in Escherichia coli BL21 (DE3) at 1 uM measured after overnight dialysis by spun column chromatography
Plasmepsin II (Plasmodium falciparum), sequence (P46925 125-453 limits assumed): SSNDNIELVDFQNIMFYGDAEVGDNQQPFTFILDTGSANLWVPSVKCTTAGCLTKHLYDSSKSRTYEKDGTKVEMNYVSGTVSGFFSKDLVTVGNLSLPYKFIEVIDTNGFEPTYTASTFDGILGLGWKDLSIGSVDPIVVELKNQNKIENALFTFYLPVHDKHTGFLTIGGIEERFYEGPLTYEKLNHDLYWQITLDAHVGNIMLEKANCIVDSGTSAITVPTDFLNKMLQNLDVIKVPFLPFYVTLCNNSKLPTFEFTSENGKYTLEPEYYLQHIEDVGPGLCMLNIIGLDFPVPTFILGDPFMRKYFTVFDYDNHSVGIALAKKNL

[8] = target: Plasmepsin II (Plasmodium falciparum) (UniProt P46925); test: Inhibition of Plasmodium falciparum plasmepsin-2 expressed in Escherichia coli BL21 (DE3) at 1 uM after 30 min by FRET assay
[9] = target: T1, Plasmepsin II; test: Competitive inhibition of Plasmodium falciparum plasmepsin-2 expressed in Escherichia coli BL21 (DE3) after 30 min by FRET assay
Outline: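 Recombinant mature Plm II from inclusion bodies, refolded and activated in 0.1 M sodium citrate pH 4.7, stored in 20 mM Tris-HCl pH 8.5 with 0.25 M NaCl. FRET assay in NaOAc buffer pH 5.0 using 2.5 nM enzyme and 1 μM DABCYL-Glu-Arg-Nle-Phe-Leu-Ser-Phe-Pro-EDANS substrate. Inhibitor, enzyme and substrate incubated 30 min at 37 C; EDANS fluorescence read at excitation 336 nm.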

[10] = target: Plasmepsin II (Plasmodium falciparum) (UniProt P46925); test: Inhibition of Plasmodium falciparum plasmepsin-2 expressed in Escherichia coli BL21 (DE3) at 1 uM after 1 to 2 hrs
[11] = test system: CHO; test: Cytotoxicity against CHO cells at 10 uM after 24 hrs by MTS assay; type: cell-based, Cricetulus griseus; conditions: chinese hamster
[12] = Selectivity ratio of IC50 for human cathepsin D to IC50 for Plasmodium falciparum plasmepsin-2 expressed in Escherichia coli BL21 (DE3)
[13] = target: Plasmepsin II (Plasmodium falciparum) (UniProt P46925); test: Inhibition of Plasmodium falciparum plasmepsin-2 expressed in Escherichia coli BL21 (DE3) assessed as residual activity at 1 uM measured after overnight dialysis by spun column chromatography
[14] = test system: CHO; test: Cytotoxicity against CHO cells at 100 ug/mL after 24 hrs by MTS assay; type: cell-based, Cricetulus griseus; conditions: chinese hamster
[15] = test system: CHO; test: Cytotoxicity against CHO cells at 250 ug/mL after 24 hrs by MTS assay; type: cell-based, Cricetulus griseus; conditions: chinese hamster
[16] = target: T1, Plasmepsin II; test: Inhibition of Plasmodium falciparum plasmepsin-2 expressed in Escherichia coli BL21 (DE3) after 40 min by Kitz-Wilson plot analysis
[17] = target: Plasmepsin II (Plasmodium falciparum) (UniProt P46925); test: Inhibition of Plasmodium falciparum plasmepsin-2 expressed in Escherichia coli BL21 (DE3) at compound to substrate ratio of 1:1 to 1: 5 after 2 hrs by FRET assay
[18] = test system: Plasmodium falciparum; test: Antiplasmodial activity against Plasmodium falciparum infected in human erythrocytes assessed as inhibition of parasite growth; type: functional; conditions: read-out: ED50 (the source's name)

SMILES	IC50 [1]	IC50 [6]	inhibition [7]	inhibition [8]	IC50 [9]	inhibition [10]	Activity [11]	Ratio IC50 [12]	Activity [13]	other results
CC(C)C[C@H](NC(=O)[C@H](C)NC(=O)C[C@H](O)[C@H](Cc1ccccc1)NC(=O)[C@@H](NC(=O)c1ccccn1)C(C)C)C(N)=O	5000 nM	–	–	–	–	–	–	–	–	Ratio Ki [2]: 38; inhibition at 20 µM [3]: 54%
CC(C)C[C@H](NC(=O)[C@H](C)NC(=O)C[C@H](O)[C@H](COCc1ccc(Br)cc1)NC(=O)[C@@H](NC(=O)c1ccccn1)C(C)C)C(N)=O	5000 nM	–	–	–	–	–	–	–	–	Ki [4]: 0.5 nM
Cc1cccc(C)c1OCC(=O)N[C@@H](Cc1ccccc1)[C@@H](O)C[C@H](CC(C)C)NC(=O)[C@H](C(C)C)N1CCCNC1=O	5000 nM	–	–	–	–	–	–	–	–	Ratio Ki [5]: 10; Ki [4]: 357 nM
CC(C)C[C@H](NC(=O)[C@H](CC#N)NC(=O)C[C@H](O)[C@H](Cc1ccccc1)NC(=O)[C@@H](NC(=O)c1ccccn1)C(C)C)C(N)=O	–	50 nM	inactive	88.2%	141 nM	76.9%	Non-toxic	1.4	88%	–
C#CCNC(=O)[C@H](Cc1ccccc1)NC(=O)C[C@H](O)[C@H](Cc1ccccc1)NC(=O)[C@@H](NC(=O)c1ccccn1)C(C)C	9200 nM	50 nM	inactive	Active	22 nM	76.9%	Non-toxic	10.6	36.1%	–
CC(C)C[C@H](NC(=O)[C@H](CCl)NC(=O)C[C@H](O)[C@H](Cc1ccccc1)NC(=O)[C@@H](NC(=O)c1ccccn1)C(C)C)C(N)=O	–	50 nM	Active	Active	28 nM	76.9%	Non-toxic	3.3	–	Activity [14]: Non-toxic; Activity [15]: Non-toxic; Ki [16]: 35.7 nM; inhibition [17]: Active
Cc1ccc(-c2ccc(C[C@H](NC[C@H](O)[C@H](Cc3ccccc3)NC(=O)[C@@H](NC(=O)c3ccccn3)C(C)C)C(N)=O)cc2)cc1	5000 nM	–	–	–	–	–	–	–	–	EC50 [18]: 1600 nM
C#CC[C@H](NC(=O)C[C@H](O)[C@H](Cc1ccccc1)NC(=O)[C@@H](NC(=O)c1ccccn1)C(C)C)C(=O)N[C@@H](CC(C)C)C(N)=O	7700 nM	50 nM	Active	Active	333 nM	76.9%	Non-toxic	–	–	Ki [16]: 333 nM; inhibition [17]: Active
CC(C)CC(=O)N[C@H](C(=O)N[C@H](C(=O)N[C@@H](CC(C)C)[C@@H](O)CC(=O)N[C@@H](C)C(=O)N[C@@H](CC(C)C)[C@@H](O)CC(=O)O)C(C)C)C(C)C	–	–	–	82.8%	–	97.8%	–	–	85.2%	–
